Columns and labels:
[1] = tested on: Flag-6x-histidine construct; assay: Quench counter-screen; details: compounds tested at 10 µM
In short: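 Run as the integrase–LEDGF/p75 AlphaScreen, with one Flag-6xhistidine construct replacing both proteins. Compound incubations were 30 min then 60 min at 4 °C. Ni-chelate donor and anti-FLAG acceptor beads were added at 20 µg/mL each for 1 h at 30 °C, kept from light. Acceptor-bead emission gave percent inhibition.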

[2] = target: IN 3'-processing catalysis (Human immunodeficiency virus type 1 group M subtype B, UniProt P12497); assay: IN enzymatic assay, 3'-processing; type: biochemical, HIV-1
[3] = target: IN strand transfer catalysis (Human immunodeficiency virus type 1 group M subtype B, UniProt P12497); assay: IN enzymatic assay, strand transfer; type: biochemical, HIV-1
LNCaP cells = assay: MTT cytotoxicity assay in LNCaP cells; type: cell-based
HIV-1 = assay: Antiviral MTT/MT-4 assay; type: cell-based; details: MT-4 cells, 13 µM

## Cc1ccc(NCc2ccc(O)c3ncccc23)cc1C [Q2–13, 5-(((3,4-dimethylphenyl)amino)methyl)quinolin-8-ol]
[1]
  Quench % Inhib.: <50%

## Oc1ccc(CNc2ccc(C(F)(F)F)cc2)c2cccnc12 [Q2–3]
[2]
  IC50: > 20 µM
[3]
  IC50: > 20 µM
[1]
  Quench % Inhib.: <50%

## CCC(=O)NC(c1ccc(OC)c(OC)c1)c1cc(Cl)c2cccnc2c1O (stereo not shown) [Q1–9]
[1]
  Quench % Inhib.: <50%

## COc1cccc(C(NC(C)=O)c2ccc3cccnc3c2O)c1 (stereo not shown) [Q1–3]
[2]
  IC50: > 20 µM
[3]
  IC50: > 20 µM
[1]
  Quench % Inhib.: <50%

## Oc1ccc(CNc2ccccc2Cl)c2cccnc12 [Q2–14]
[1]
  Quench % Inhib.: <50%

## CCOC(=O)C1CCN(Cc2ccc(O)c3ncccc23)CC1 [Q3–8]
[2]
  IC50: > 20 µM
[3]
  IC50: > 20 µM
[1]
  Quench % Inhib.: <50%

## Oc1ccccc1C(Nc1nccs1)c1ccc2cccnc2c1O (stereo not shown) [Q1–12]
[1]
  Quench % Inhib.: <50%

## Oc1ccc(CNc2ccccc2F)c2cccnc12 [Q2–10]
[2]
  IC50: > 20 µM
[3]
  IC50: > 20 µM
[1]
  Quench % Inhib.: <50%

## CC(=O)NC(c1ccccc1)c1cc(Cl)c2cccnc2c1O (stereo not shown) [Q1–5]
[2]
  IC50: > 20 µM
[3]
  IC50: > 20 µM
[1]
  Quench % Inhib.: <50%

## CN1CCN(Cc2ccc(O)c3ncccc23)CC1 [Q3-2]
LNCaP cells
  cytotoxicity in MTT LNCaP assay (in words): negligible inhibition of cell growth
[1]
  Quench % Inhib.: <50%

## Cc1cccc(NCc2ccc(O)c3ncccc23)c1C [Q2–6]
[2]
  IC50: > 20 µM
[3]
  IC50: > 20 µM
[1]
  Quench % Inhib.: <50%
HIV-1
  antiviral activity at maximum testable concentration: no antiviral activity could be detected

## Oc1ccc(CN2CCN(Cc3ccccc3)CC2)c2cccnc12 [Q3–9]
[2]
  IC50: > 20 µM
[3]
  IC50: > 20 µM
[1]
  Quench % Inhib.: <50%

## Cc1cccc(NCc2ccc(O)c3ncccc23)n1 [Q2–4]
[2]
  IC50: > 20 µM
[3]
  IC50: > 20 µM
[1]
  Quench % Inhib.: <50%

## Oc1ccc(Cl)c2cccnc12 [QA, 5-chloroquinolin-8-ol]
[2]
  IC50: > 20 µM
[3]
  IC50: > 20 µM
[1]
  Quench % Inhib.: <50%

## Oc1c(Cl)cc(Cl)c2cccnc12 [QB, 5,7-dichloroquinolin-8-ol]
[2]
  IC50: > 20 µM
[3]
  IC50: > 20 µM
[1]
  Quench % Inhib.: <50%

## CCC(=O)NC(c1ccco1)c1cc(Cl)c2cccnc2c1O (stereo not shown) [Q1–8]
[1]
  Quench % Inhib.: <50%

## COc1ccc(C(NC(C)=O)c2cc([N+](=O)[O-])c3cccnc3c2O)cc1OC (stereo not shown) [Q1–7]
[1]
  Quench % Inhib.: <50%

## Oc1ccc(CN2CCCCC2)c2cccnc12 [Q3-1]
LNCaP cells
  cytotoxicity in MTT LNCaP assay (in words): negligible inhibition of cell growth
[1]
  Quench % Inhib.: <50%

## Cc1cccnc1NCc1ccc(O)c2ncccc12 [Q2–9]
[2]
  IC50: > 20 µM
[3]
  IC50: > 20 µM
[1]
  Quench % Inhib.: <50%

## CCCC(=O)NC(c1ccccc1)c1ccc2cccnc2c1O (stereo not shown) [Q1-1]
LNCaP cells
  cytotoxicity in MTT LNCaP assay (in words): notable cytotoxicity
[2]
  IC50: > 20 µM
[3]
  IC50: > 20 µM
[1]
  Quench % Inhib.: <50%

## CCOc1ccc(NCc2ccc(O)c3ncccc23)cc1 [Q2–12]
[1]
  Quench % Inhib.: <50%

## Cc1ccccc1NCc1ccc(O)c2ncccc12 [Q2-1]
[1]
  Quench % Inhib.: <50%

## CCC(=O)NC(c1cccs1)c1cc([N+](=O)[O-])c2cccnc2c1O (stereo not shown) [Q1–6]
[2]
  IC50: > 20 µM
[3]
  IC50: > 20 µM
[1]
  Quench % Inhib.: <50%

## CCOC(=O)C1CCCN(Cc2ccc(O)c3ncccc23)C1 (stereo not shown) [Q3–6]
[1]
  Quench % Inhib.: <50%

## Cc1ccc(NCc2ccc(O)c3ncccc23)cc1 [Q2–8, 5-((p-tolylamino)methyl)quinolin-8-ol]
[1]
  Quench % Inhib.: <50%

## Oc1ccc(Cc2ccc(O)c3ncccc23)c2cccnc12 [Q2-2]
LNCaP cells
  cytotoxicity in MTT LNCaP assay (in words): notable cytotoxicity
[1]
  Quench % Inhib.: <50%

## Oc1ccc(CN2CCN(c3ccccc3)CC2)c2cccnc12 [Q3–7]
LNCaP cells
  cytotoxicity in MTT LNCaP assay (in words): notable cell-growth inhibition
[1]
  Quench % Inhib.: <50%

## COc1cccc(NCc2ccc(O)c3ncccc23)c1 [Q2–7]
LNCaP cells
  cytotoxicity in MTT LNCaP assay (in words): notable cytotoxicity
[2]
  IC50: > 20 µM
[3]
  IC50: > 20 µM
[1]
  Quench % Inhib.: <50%

## CC(=O)NC(c1ccc(N(C)C)cc1)c1cc(Cl)c2cccnc2c1O (stereo not shown) [Q1–10]
[1]
  Quench % Inhib.: <50%

## CCC(=O)NC(c1ccccc1OC)c1ccc2cccnc2c1O (stereo not shown) [Q1–2]
LNCaP cells
  cytotoxicity in MTT LNCaP assay (in words): notable cytotoxicity
[2]
  IC50: > 20 µM
[3]
  IC50: > 20 µM
[1]
  Quench % Inhib.: <50%

## CCC(=O)NC(c1ccc(OC)cc1)c1cc([N+](=O)[O-])c2cccnc2c1O (stereo not shown) [Q1–4]
[2]
  IC50: > 20 µM
[3]
  IC50: > 20 µM
[1]
  Quench % Inhib.: <50%

## Cc1ccc(S(=O)(=O)NC(=O)Oc2cccc3cccnc23)cc1 [Q4-1]
LNCaP cells
  cytotoxicity in MTT LNCaP assay (in words): low cytotoxicity
[2]
  IC50: > 20 µM
[3]
  IC50: > 20 µM
[1]
  Quench % Inhib.: <50%

## O=C(CC(Sc1cccc2cccnc12)c1ccc(OC(F)F)cc1)c1ccco1 (stereo not shown) [Q5-1]
[2]
  IC50: > 20 µM
[3]
  IC50: > 20 µM
[1]
  Quench % Inhib.: <50%

## Oc1ccc(CNc2cccc(C(F)(F)F)c2)c2cccnc12 [Q2–5]
[2]
  IC50: > 20 µM
[3]
  IC50: > 20 µM
[1]
  Quench % Inhib.: <50%

## Cc1cccc(NCc2ccc(O)c3ncccc23)c1 [Q2–11]
[2]
  IC50: > 20 µM
[3]
  IC50: > 20 µM
[1]
  Quench % Inhib.: <50%

## CCCC(=O)NC(c1ccc(OC)cc1)c1ccc2cccnc2c1O (stereo not shown) [Q1–11]
[1]
  Quench % Inhib.: <50%

## O=C(CC(Sc1cccc2cccnc12)c1ccc(F)cc1)c1cccs1 (stereo not shown) [Q5-2]
[2]
  IC50: > 20 µM
[3]
  IC50: > 20 µM
[1]
  Quench % Inhib.: <50%

## CCOCc1ccc(O)c2ncccc12 [QC, 5-(ethoxymethyl)quinolin-8-ol]
[2]
  IC50: > 20 µM
[3]
  IC50: > 20 µM
[1]
  Quench % Inhib.: <50%
